Experiment: Toxicity liver stage against HepG2, at 10uM
Type: cell-based
Parameters: test concentration 10 uM, cell line HepG2-A16-CD81EGFP
Settings: human, HepG2-A16-CD81EGFP cells; read-out: INHIBITION
In short: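 Uninfected HepG2-A16-CD81EGFP cells, 3 × 10^3 per well, 1536-well, plated on prespotted compound at 10 μM final, parasite-free screening media added to match infected plates; puromycin 10 μM positive, DMSO 0.5% negative; run in parallel with 48 h PbLuc assay at 37 °C, 5% CO2; viability by CellTiter-Glo luminescence, normalized to controls.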

SMILES	cytotoxicity at 10 µM [%]
O=C(CN1CCOCC1)Nc1ncc(Br)cc1Br	10.2
O=C(O)CCn1ccc(=O)c2ccccc21	0.148
Cc1csc(C(=O)NCCn2nc(-n3cncn3)ccc2=O)c1	2.06
Cc1c(Cl)cccc1S(=O)(=O)N1CCC(S(=O)(=O)c2nncn2C)CC1	1.06
COc1ccc(CC(=O)N2CCc3nc(C(=O)N(C)C)sc3CC2)cc1	15.8
Cc1noc(C[C@@H]2COC[C@H]3CN(C(=O)C4=CCCC4)C[C@@H]23)n1	-0.91
O=C(CCn1ccc2cc(Br)ccc21)/N=c1\[nH]nc(C2CCCO2)s1 (stereo not given)	-2.31
CN(C)c1ccc(-c2cc(=O)n3c(n2)CCCCC3)cc1	-13.1
O=C(NCC1CCN(Cc2ccsc2)CC1)NC1CC1	6.82
c1coc(CN2Cc3nccn3CC(Cn3cncn3)C2)c1 (stereo not given)	-7.18
Cc1cccc(N2CC(c3nnc(N)s3)CC2=O)c1 (stereo not given)	3.79
CCN1CCCC(O)(CN(C)Cc2ccc(C)o2)C1 (stereo not given)	-3.65
CCn1nccc1CN(C)C(=O)Cn1cc2c(n1)c(C)nn2CC	15.4
COCc1nc(N(C)C)ncc1C(=O)Nc1cc(C)cc(C)c1	6.89
Cc1nn(C)c2c(NCc3cccnc3)nc(C3CC3)nc12	-9.84
CC(=O)N[C@H]1CCO[C@@H](c2cccc(NC(=O)c3ccc(=O)[nH]n3)c2)C1	4.46
CN1CCC(C(=O)N2CCC(c3ccc4c(N)n[nH]c4n3)CC2)CC1	2.43
CC1(C(=O)N2CCSCC2)CNCCO1 (stereo not given)	4.79
CCC(=O)N1CCCC1(C)c1nc(C)no1 (stereo not given)	1.34
c1ccc2ncc(CC3CCNC3)cc2c1 (stereo not given)	-1.67
Cc1nn(C)c(C)c1-c1cncc(C2CCN(S(C)(=O)=O)CC2)n1	8.88
O=C(c1ccc(Cl)cc1)N1CCn2c(nn(-c3ccc(Cl)cc3)c2=O)C1	10.9

SMILES	cytotoxicity at 10 µM [%]
CC(C)NC1CCN(CCc2ccc3c(c2)CCO3)CC1	-21.8
COc1ccc(Cl)cc1CCNC(=O)N(C)CC1CCOC1 (stereo not given)	7.17
CCc1nnc(CS(=O)(=O)c2ccc(C)cc2)n1C	7.05
CNC(=O)c1cccc(CN2CCN(c3ccncc3)CC2)c1	-19.7
COc1ccc(Cl)cc1CS(=O)(=O)Cc1noc(C)n1	2.32
FC(F)(F)c1cc(C2CCCN(Cc3cccnc3)C2)n[nH]1 (stereo not given)	-45.7
CC(c1ccncc1)N(C)C(=O)NCCOc1ccc(C#N)cc1 (stereo not given)	-15.5
COC(=O)c1ccc(OCC(=O)N(C)Cc2ccsc2)c(OC)c1	5.98
Cc1ccc(C(=O)N2CCSCC2)cc1NC(=O)NCC1CCC1	3.07
COC(=O)CNC(=O)C(C)Oc1ccccc1C(F)(F)F (stereo not given)	6.08
O=C(CC1CN(Cc2ccccc2)CCO1)NC1CCSCC1 (stereo not given)	-15.1
Cc1cc(C(=O)NC2CC(=O)N(C(C)C)C2=O)c(C)n1C(C)C (stereo not given)	-9.13
CCSCCC(C)N(C)C(=O)c1ccc2nncn2c1 (stereo not given)	-5.4
CCNC(=O)N1CCC(NC(=O)NCCCc2cccc(F)c2)C1 (stereo not given)	-47.5
Cn1cc(S(=O)(=O)N2CCC(OCCCc3ccccc3)C2)cn1 (stereo not given)	8.93
CCCNC(=O)CNc1ccccc1OCCC(=O)OC	8.95
O=C(NCC1(c2ccc(F)cc2)CCC1)N1CCC2(CCOCC2)C1	3.73
CCN(C(=O)CNC1CCc2ncnn2C1)C1=CCCCC1 (stereo not given)	0.701
O=C(NCC1(O)CCOC1)NCC1(c2ccccc2Cl)CCC1 (stereo not given)	-50.8
COc1ccnc(N2CCN(C(=O)CCc3cnn(C)c3)CC2)n1	8.72
Cn1ncnc1NS(=O)(=O)c1ccccc1	8.26
O=C(CCc1cccc(Cl)c1)NS(=O)(=O)Cc1ccon1	8.76

SMILES	cytotoxicity at 10 µM [%]
c1ccc(-c2noc(CN3CCC(c4ccn[nH]4)CC3)n2)cc1	-1.19
Cc1ccccc1C(=O)Nc1cnn(CC(=O)NC2CCCC2)c1	-18.4
COC(=O)C(C)(C)NC(=O)C1CC(=O)N(C)C1 (stereo not given)	-8.92
Cc1nc(C)c(C(=O)N2CCC(Nc3cccnc3)CC2)s1	-6.75
Cc1nc(C2(NCC(=O)NC(=O)NCc3cccs3)CCCCC2)no1	-9.52
O=C(CCc1cscn1)NS(=O)(=O)c1ccc2ccccc2c1	-13.1
CCC(=O)N1CCC2(C=C(C(=O)N3CCCC3)c3ccccc32)CC1	-92.8
Cc1cc(CN2CC[C@@H]3O[C@@H](c4nnc(C)o4)C[C@H]3C2)no1	-103
O=C(C1CCOC1)N1C[C@H]2CN(Cc3cccc(F)c3)C(=O)[C@H]2C1 (stereo not given in full)	-106
CCn1ncnc1CN1CCC(CNC(=O)c2ccccc2C#N)C1 (stereo not given)	13.2
O=C(O)c1cc(-c2ccncc2)cc(S(=O)(=O)N2CCSCC2)c1	3.26
COc1ccc(F)cc1-n1cnc(CCNC(C)=O)c1	13.7
O=S(=O)(NCc1ccccc1)Nc1ccc(-n2cncn2)cc1	4.44
COc1cccc(N2CCN(Cc3cccc(CCN)c3)CC2=O)c1	-1.42
CN1CCC(NCC2(O)CCCN(Cc3ccccc3F)C2=O)CC1 (stereo not given)	-12.2
CCCc1ccc(CN2CCC3(CC2)CNC(=O)C3)o1	-3.71
OCCN(Cc1ccccc1)Cc1nc(-c2ccc3c(c2)OCO3)no1	4.74
CCc1cc(N2CCC(N3CCSCC3)CC2)n2nccc2n1	0.998
CC[C@H]1COCCN1C(=O)CCCn1nnc(-c2ccc(F)cc2)n1	13.4
CS(=O)(=O)N1CCCn2nc(CNc3ncccn3)cc2C1	4.83
CN1CC2(CCCN(Cc3nnc(-c4ccccc4)o3)CC2)OC1=O (stereo not given)	0.184
O=C(c1ccccc1C(F)(F)F)N1C[C@@H](CN2CCOCC2)[C@@H](CO)C1	-3.7

SMILES	cytotoxicity at 10 µM [%]
O=C(Nc1ccc(-c2ccn[nH]2)cc1)C1CCCN(Cc2ccoc2)C1 (stereo not given)	-0.16
O=C(O)c1cccc(N2CCC(Oc3cccc(F)c3)CC2)n1	-44.1
CN(Cc1cccc(-n2cccn2)c1)Cc1c[nH]cn1	5.67
COc1ccc2c(c1)C(C(=O)NCCN1CCOC1=O)CC(=O)N2 (stereo not given)	8.68
Cn1cnc2cc(C(=O)N3CCC(c4ccccc4C(=O)O)C3)cnc21 (stereo not given)	-8.98
Cc1ccc2c(-c3nc4c([nH]3)CCNC4C(=O)O)cccc2n1 (stereo not given)	-3.15
O=C(O)c1ccccc1C1CCN(C2CCN(c3ccccc3)CC2)C1 (stereo not given)	-14.5
CCC(CO)N(Cc1cccnc1)C(=O)c1ccc(C)[nH]c1=O (stereo not given)	-3.95
CS(=O)(=O)NC1CCN(C(=O)c2coc(CN3CCOCC3)c2)CC1	3.54
CCN1CCC(Cn2ccc3c(OC)c(OC)ccc3c2=O)C1 (stereo not given)	-4.7
CC(C)N1CCC2(CC1)CC(=O)N(Cc1cc(F)cc(F)c1)C2	9.03
O=C(CCn1cccc1)N1CCc2[nH]nc(COc3ccccc3)c2C1	7.54
CN1CCC(N(C)C[C@H]2CC[C@@H](Cc3cccc(O)c3)O2)CC1	-12.2
CN(C)C(=O)Cc1ccc(-c2cccc3c2CCNC3)cc1	2.28
Cc1cc2cccc(C(=O)N3CC[C@@H](N)[C@H](O)C3)c2o1	-0.193
Cc1cc(C)c2nc(CN3CCC(CN)CC3)cc(O)c2c1	2.55
CN(C)CCN(C)C1CCN(C(C(=O)O)c2ccc(F)c(Cl)c2)CC1 (stereo not given)	2.95
CCOCc1nc(CSc2ccncc2)n(C2CCN(C)CC2)n1	-1.45
CC(=O)CCCC(=O)N(Cc1ccsc1)CC(C)C	-50.3
CCc1ccccc1-c1cc(OC)nc(N)n1	-3.3
Cc1ncc(CN2CCC(CNS(=O)(=O)C3CC3)C2)cn1 (stereo not given)	2.84
CN(C)C1CCCN(Cc2cccc(Cn3cccn3)c2)CC1 (stereo not given)	-12.6

SMILES	cytotoxicity at 10 µM [%]
Cn1cccc1-c1cc(C(=O)NCCCc2csc(N)n2)[nH]n1	-8.9
CC1(COc2ccccc2)NCCc2[nH]cnc21 (stereo not given)	-0.254
c1csc(CCC2CCCCN2Cc2noc(C3CC3)n2)c1 (stereo not given)	0.562
O=C(O)C(c1ccc2c(c1)OCO2)N1CCCC1 (stereo not given)	-3.04
Cc1ncccc1OC1(C(=O)NCCNc2ccccc2)CCNCC1	-12.4
CCOCCn1c(=O)[nH]c2cc(C(=O)N(C)Cc3nc(C)cs3)ccc21	-10.6
CCNC(=O)N1CCN(Cc2nc3ccccc3[nH]2)[C@@H]2CS(=O)(=O)C[C@@H]21	14.1
Cc1cnn(CCNCc2csc(-c3ccccc3)n2)c1	-9.48
CNC(=O)c1ccc(C(=O)N2CCCC(n3cc(C)cn3)C2)cn1 (stereo not given)	-0.884
Cc1noc(C)c1CN(C)C(=O)NC1CCN(C2CC2)CC1	-10.1
Cc1cnc(CN(C)C2CCN(CC(=O)Nc3c(C)n[nH]c3C)C2)o1 (stereo not given)	-6.38
CC(C)(C)c1cn2nc(N3CCC[C@@H]3CO)sc2n1	3.64
CN(C)CCn1c2c(ccc1=O)CC(NCc1cccnc1)CC2 (stereo not given)	14.4
Cc1ccc(C(=O)N2CCC3(CCN(C(=O)c4cccnc4)C3)CC2)o1	0.101
CC(=O)N1CCC2(CC1)COCCN2Cc1ccc(F)cc1	5.69
CC1c2ncc(CN3CCN(C)CC3)n2CCN1Cc1cccnc1 (stereo not given)	-2.12
Cc1cccc(CN2Cc3[nH]nc(COc4cccnc4)c3C2)n1	0.288
CC(=O)N1CCC2(CC1)CN(C(=O)c1cccnc1)c1ccc(F)cc12	-108
c1cncc(COCc2nnc3n2CCN(Cc2ccoc2)C3)c1	-11.2
CCC1=N[C@@]2(CC[C@@H]3CN(Cc4ccc(C)cc4)C[C@@H]32)C(=O)N1C	-95
c1cnc(N2CCOC3(CCN(CC4CCCCC4)CC3)C2)nc1	0.256
CN1C[C@@H]2CC[C@H]1CN(C(=O)COCc1nc3ccc(F)cc3[nH]1)C2	-1.88
